From PubChem
A selection: hits, their analogues and other compounds. The true share with any hit is near 2.2%.
TDP2 absorb – human TDP2 enzyme inhibitors, primary screen, biochemical, epi absorbance, recombinant enzyme; Tyrosyl-DNA phosphodiesterase 2 (Homo sapiens), O95551; T5PNP hydrolysis, p-nitrophenol absorbance 415 nm; inhibition, % at 12.8 µM; actives 0.34% (n = 370,000); AID 720702, 2013;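 active = inhibition above the mean of all tested compounds plus 3 SD, set per campaign, cut at about 25% in these data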;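 also: 0% = DMSO with enzyme and 100% = buffer with substrate but no TDP2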
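Read-out basis: percent inhibition. System: recombinant human TDP2. Buffer or medium: Mg2+-containing Tris-HCl buffer, pH 7.5. Repeats: single replicate. Timing: reaction 2 h, 37 °C. Benchmarks: high control without enzyme, low control DMSO plus TDP2. Probe or stimulus: 5 mM T5PNP. Doses: 12.8 µM only. Measured by: epi absorbance of p-nitrophenol freed from T5PNP by hydrolysis.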
TCR-CD3 inh – inhibitors of human TCR-CD3 interaction, primary screen, biochemical, fluorescence, TAMRA-labeled TCR probe; AID 651800, 2012; inhibition, % at 9.4 µM; T-cell receptor (TCR); actives 0.37% (n = 360,000); in the data active = inhibition above about 19%;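 also: recombinant mutant TCR 2C K166C tagged with TAMRA read by polarization; 0% = receptor in buffer alone and 100% = receptor with positive control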
mABHD4 FP – ABHD4 inhibitors, primary screen, biochemical, fluorescence polarization, mouse; AID 720543, 2013; inhibition, % at 8.92 µM; purified mABHD4, FP-Rh probe fluorescence polarization; actives 0.54% (n = 370,000);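 active = inhibition exceeding the mean over every tested compound plus 3 SD, cut at about 30% in these data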;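 also: 0% = plate median of compound wells and 100% = S159A mutant with DMSO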
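assay system = mABHD4 protein | compound dosing = single nominal dose of 8.92 µM, 0.89% DMSO final | read-out basis = percent inhibition of probe binding, normalized to plate controls | schedule = Enzyme–compound pre-incubation 45 min, then probe 60 min, both 25 °C | detection = fluorescence polarization, excitation 525 nm, emission 598 nm, BODIPY TMR filters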
LEDGF integ inh – blockers of LEDGF/p75-dependent integrase strand transfer – biochemical, TR-FRET, high throughput, primary screen; TR-FRET IN-LEDGF/p75 DNA integration, Eu/Cy5; actives 0.64% (n = 370,000); AID 743269, 2014; inhibition, % at 3.7 µM; HIV-1 integrase (with human LEDGF/p75);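 active = inhibition above the screen-wide mean plus 3 SD, cut at about 13% in these data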;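 also: signal is the Cy5 over europium emission ratio at 671 and 618 nm; 0% = plate median of compound wells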
SIAE primary – human SIAE inhibitors, primary screen, biochemical, fluorescence polarization, FP-Rh probe, 1536-well HTS; Sialate O-acetylesterase (Homo sapiens), Q9HAT2; SIAE FP-Rh probe binding; inhibition, % at 9.66 µM; actives 0.69% (n = 370,000);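 active = inhibition above a cutoff: mean of compounds within the control limits plus 3 SD of those, cut at about 17% in these data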;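 also: 0% = plate median of compound wells and 100% = probe without SIAE protein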
Target sequence (Q9HAT2 whole entry, looked up): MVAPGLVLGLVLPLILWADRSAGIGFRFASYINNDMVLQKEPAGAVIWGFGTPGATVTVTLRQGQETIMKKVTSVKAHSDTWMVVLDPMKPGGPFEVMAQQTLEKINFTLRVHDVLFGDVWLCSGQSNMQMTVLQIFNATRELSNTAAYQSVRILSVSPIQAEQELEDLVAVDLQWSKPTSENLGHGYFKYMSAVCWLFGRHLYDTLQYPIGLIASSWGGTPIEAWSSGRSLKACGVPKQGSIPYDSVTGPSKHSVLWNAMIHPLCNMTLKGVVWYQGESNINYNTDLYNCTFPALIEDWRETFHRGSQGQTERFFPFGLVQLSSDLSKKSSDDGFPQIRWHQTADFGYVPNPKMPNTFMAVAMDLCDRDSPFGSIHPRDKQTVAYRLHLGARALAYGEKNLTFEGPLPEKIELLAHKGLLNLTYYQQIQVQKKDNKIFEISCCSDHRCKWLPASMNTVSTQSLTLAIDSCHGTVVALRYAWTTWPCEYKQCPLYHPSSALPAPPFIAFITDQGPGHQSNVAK
HTRA1 inh – HTRA1 serine protease inhibitors, primary screen, biochemical, fluorescence polarization, HTS. actives 0.5% (n = 340,000). Q92743. recombinant HTRA1, FP-rhodamine activity-based probe. inhibition, % at 5.96 µM; in the data active = inhibition above about 36%;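 also: 0% = enzyme with DMSO and 100% = wells lacking enzyme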
SIAE inh conf – human SIAE inhibitors, retest, confirmation, biochemical, fluorescence polarization, FP-Rh probe, triplicate; actives 13% (n = 2,300); inhibition, % at 9.66 µM; SIAE FP-Rh activity-based probe; shares compounds with SIAE primary;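 active = mean inhibition of the replicates above the hit cutoff set in the primary screen, cut at about 17% in these data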;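 also: 0% = SIAE with DMSO and probe and 100% = probe without SIAE; inhibitors lower polarization as more probe stays unbound to SIAE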
Active calls of the source: *; x = no result shown.

SMILES | TDP2 absorb | TCR-CD3 inh | mABHD4 FP | LEDGF integ inh | SIAE primary | HTRA1 inh | SIAE inh conf
O=C(O)C1=C[C@@H](c2csc3ccccc23)C[C@@H](OCc2ccc(CO)cc2)O1 | 0 | 5 | 4 | 2 | 22* | -1 | -1
Cc1ccc(-n2ncc3c(N4CCN(c5ccccc5)CC4)ncnc32)c(C)c1 | 2 | -1 | 8 | -4 | 18* | 9 | 3
COc1ccc(NS(=O)(=O)c2cc(NC(=O)c3ccc(=O)[nH]c3)ccc2N2CCCC2)cc1 | -7 | 3 | 6 | -2 | 23* | 0 | 2
OC(Cn1cncn1)(c1ccc(F)cc1)c1ccc(Cl)cc1 (configuration not stated) | 13 | -2 | -1 | 1 | 0 | -3 | x
CN1CC=C2C(C#N)=C(N)C(C#N)(C#N)[C@H](c3ccoc3)[C@H]2C1 | x | x | x | x | x | 24 | x
Oc1ccc(Nc2nc(-c3cccs3)cs2)cc1 | 5 | -3 | -1 | 2 | 20* | 23 | 6
CCN1CCN(Cc2ccc(OC)c(OCc3ccccc3)c2)CC1 | 6 | 3 | -3 | 2 | 5 | 1 | x
Cn1cc([N+](=O)[O-])c(C(=O)N/N=C/c2ccncc2)n1 | -16 | 2 | 2 | -1 | 17* | -5 | 3
FC(F)Sc1ccc(NC(=S)NC2CCCC2)cc1 | -3 | -1 | -5 | -7 | -2 | -6 | x
O=[N+]([O-])c1ccc(NN=Cc2cccc3ccccc23)cc1 | -1 | 8 | 2 | 0 | -10 | 0 | x
COc1ccc(C2CC(=O)Nc3ccccc3S2(=O)=O)cc1OC (configuration not stated) | 5 | -1 | 9 | -3 | 18* | 2 | 0
COc1ccc(NC(=O)CC2C(=O)N(C)C(=S)N2Cc2ccco2)cc1 (configuration not stated) | 0 | 10 | 7 | 0 | 20* | -4 | 4
CC(=O)Nc1c2c(nn1-c1cccc(Cl)c1)CS(=O)(=O)C2 | 5 | 2 | 3 | 1 | 18* | -1 | -5
COc1ccccc1C1=NOC(Cn2c(NCC3CCCO3)nc3c2c(=O)n(C)c(=O)n3C)C1 (configuration not stated) | 15 | 3 | -6 | 1 | 17* | 3 | 0
CCCC1CCC2(CC1)CCC2OC(=S)NCCc1ccc(Cl)cc1 (configuration not stated) | 5 | x | -9 | 4 | -4 | x | x
COc1ccc(O)c(/C=N/Nc2nc(C)cc(-c3ccccc3)n2)c1 | 2 | -2 | 7 | 0 | 22* | 6 | 6
O=C(COC(=O)c1cccnc1)c1ccc(Cl)cc1 | 7 | -4 | 2 | -1 | 18* | -7 | -4
O=C(COc1ccccc1)NC(=S)Nc1cccc2c(O)cccc12 | 11 | 12 | 29 | 4 | 25* | 2 | 4
c1ccc2c(c1)CCN(C1=Nc3cccc4cccc1c34)C2 | 2 | 6 | 9 | 5 | 30* | 17 | 1
COCc1cc(=O)n2[nH]c(N)nc2n1 | 2 | 2 | 0 | -1 | -5 | 3 | x
CCOC(=O)c1sc2ccc(S(=O)(=O)N3CCOCC3)cc2c1N | 1 | 1 | 6 | 1 | 1 | -3 | x
COc1cccc(CN2CCc3[nH]c(=S)[nH]c(=O)c3C2)c1 | 11 | 1 | 7 | -1 | 22* | -4 | -1
O=C(CCCOc1ccc(Cl)cc1Cl)Nc1ccc(O)cc1C(=O)O | 2 | -12 | 5 | -1 | 17* | -1 | -8
CCCC1CCC2(CC1)CCC2OC(=S)NCc1cccc(OC)c1 (configuration not stated) | -2 | x | -20 | -2 | -5 | x | x
CCCSc1nnc(-c2cccc(S(=O)(=O)N(C)C)c2)n1-c1cc(OC)ccc1OC | -10 | -9 | 3 | 3 | 2 | -8 | x
SMILES | TDP2 absorb | TCR-CD3 inh | mABHD4 FP | LEDGF integ inh | SIAE primary | HTRA1 inh | SIAE inh conf
Cc1ccc(OCc2cc(C(=O)N3CCC(c4ccccc4Cl)C3)no2)cc1C (configuration not stated) | 7 | 6 | -4 | 0 | 2 | -39 | x
NC1(N2SC(S)=C3CCCC=C32)CCCCC1 | -2 | -2 | 9 | 6 | 5 | x | x
CC(=NCc1cccc(Cl)c1)c1nc(-c2ccco2)oc1O | 4 | -5 | 1 | 3 | 21* | -5 | 1
Cc1ccc(OCC(=O)NNC(=S)NC(=O)c2ccc(Br)o2)c(C)c1 | 4 | 13 | 5 | 4 | 4 | 2 | x
COc1cccc(C(=O)N[C@H](C(=O)N2CCC[C@H]2C(=O)NCCc2ccccc2Cl)c2ccccc2)c1 | 9 | 6 | -8 | -1 | 2 | x | x
Cn1cccc1Cc1nnc(SCC(=O)Nc2ccc3c(c2)OCCO3)n1-c1ccc(F)cc1 | 11 | -2 | 4 | -2 | 20* | -5 | -5
CCCCNC(=O)Nc1ccccc1C(=O)Nc1ccc(OC)cc1 | -5 | -5 | -1 | 0 | 50* | -13 | 2
CCCC1CCC2(CC1)CCC2OC(=S)Nc1ccc(N(C)C)cc1 (configuration not stated) | 2 | x | 14 | -1 | -1 | x | x
COc1ccc(-n2c(SCc3cccc4ccccc34)nnc2-c2ccccc2)cc1 | 6 | x | -10 | -2 | 1 | x | x
O=C(Nc1ccc(Br)c2ccccc12)c1ccc2ccccc2c1O | 4 | -2 | 18 | -4 | 26* | 19 | -5
Cc1nnc(N(C)C(=O)c2ccccn2)s1 | 3 | 3 | 2 | -3 | 32* | 3 | 4
CCN(CC)C(=O)Oc1ccc2c(c1)O/C(=C\c1ccco1)C2=O | -6 | -6 | 21 | 2 | -4 | 0 | x
COCCCN1C(=O)C(=O)/C(=C(/O)c2ccccc2)C1c1ccc(N(C)C)cc1 (configuration not stated) | -4 | -3 | -4 | 2 | -3 | 6 | x
COc1cc(OC)c(OC)cc1CN1CCCC(C(=O)N2CCCCC2)C1 (configuration not stated) | 9 | 7 | 3 | 1 | 1 | 2 | x
